Data reported in PMC2735267 (Neuropharmacology, 2009).
Like-named read-outs stand apart in the source and are kept apart here. Marks after values point to notes of the source that are not given here.

What was measured:
C57BL/6J mice = assay: 3-IC-induced hypothermia; format: in vivo, mouse
β2 null mutant mice = assay: 3-IC-induced hypothermia in β2 null mutant and wild-type mice; format: in vivo, mouse; settings: 0.2 mg/kg ip
In short: (§1)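 Null mutants were backcrossed onto C57BL/6J for at least 10 generations, genotyped from tail DNA, and compared with wild-type mice (β2-/- n = 5; β4-/- n = 5). Test compound was given at 0.2 mg/kg IP in 10 µl/g body weight. Rectal temperature was taken every 5 minutes with a peanut-oil-lubricated probe inserted 1.5 cm. Data are mean ± SEM, analysed by repeated-measures ANOVA (time × genotype).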

β4 null mutant mice = assay: 3-IC-induced hypothermia in β4 null mutant and wild-type mice; format: in vivo, mouse; settings: 0.2 mg/kg ip
In short: as §1

α7* nAChR binding sites = format: in vivo, DBA/2J mice; settings: cerebral cortex membranes; 0.2 mg/kg/h iv 7 days
[1] = test system: cytisine-sensitive [125I]epibatidine binding sites; format: in vivo, DBA/2J mice; settings: for Cytisine-sensitive [125I]epibatidine binding: 3-IC 0.2 mg/kg/h iv 7 days; for Cytisine-sensitive [125I]epibatidine binding % change: 3-IC 0.2 mg/kg/h iv 7 days vs saline
[2] = dorsolateral geniculate nucleus
[3] = superior colliculus (optic nerve)

For `O=c1c(I)ccc2n1C[C@@H]1CNC[C@H]2C1` [3-IC, 3-iodocytisine], the “decrease of basal temperature” value (C57BL/6J mice; 0.2 mg/kg ip acute) was 9.2 ± 1.13 °C, the maximal temperature decrease (C57BL/6J mice; 1 mg/kg ip) was 13.3 ± 0.9 °C and the “maximal 3-IC-induced hypothermia after saline pretreatment” value (C57BL/6J mice; hexamethonium experiment, 3-IC 0.2 mg/kg) was 9.25 ± 0.76 °C. The ED50 for hypothermia (C57BL/6J mice; ip, maximal drop in temperature) was 0.16 ± 0.03 mg/kg, the “3-IC-induced hypothermia after saline pretreatment” value (C57BL/6J mice; mecamylamine experiment, 3-IC 0.2 mg/kg ip) was 9.25 ± 0.76 °C and the “maximal 3-IC induced hypothermia (decrease of temperature)” value (β2 null mutant mice; β2+/+ mice) was 9.8 ± 0.76 °C. For the same compound, the “maximal 3-IC induced hypothermia (decrease of temperature)” value (β2 null mutant mice; β2-/- mice) was 8.4 ± 1 °C, the maximal hypothermia (β4 null mutant mice; β4+/+ mice) was 7.9 ± 0.3 °C and the maximal hypothermia (β4 null mutant mice; β4-/- mice) was 2.9 ± 0.4 °C. The “increase in [125I]α-bungarotoxin binding sites compared to saline” value (α7* nAChR binding sites) was 58%, the “Cytisine-sensitive [125I]epibatidine binding” value ([1]; anterior olfactory nucleus) was 16.1 ± 1.4 fmol/mg and the “Cytisine-sensitive [125I]epibatidine binding % change” value ([1]; anterior olfactory nucleus) was 53.5%. The “Cytisine-sensitive [125I]epibatidine binding” value ([1]; anteromedial thalamic nucleus) was 50.3 ± 4.0 fmol/mg, the “Cytisine-sensitive [125I]epibatidine binding % change” value ([1]; anteromedial thalamic nucleus) was -0.8% and the “Cytisine-sensitive [125I]epibatidine binding” value ([1]; caudate putamen) was 20.3 ± 1.9 fmol/mg. The “Cytisine-sensitive [125I]epibatidine binding % change” value ([1]; caudate putamen) was 68.3 * %, the “Cytisine-sensitive [125I]epibatidine binding” value ([1]; cingulate cortex) was 23.6 ± 1.5 fmol/mg and the “Cytisine-sensitive [125I]epibatidine binding % change” value ([1]; cingulate cortex) was 42.0%. For the same compound, the “Cytisine-sensitive [125I]epibatidine binding” value ([1]; dentate gyrus (granular layer)) was 12.3 ± 0.6 fmol/mg, the “Cytisine-sensitive [125I]epibatidine binding % change” value ([1]; dentate gyrus (granular layer)) was 46.8 * % and the “Cytisine-sensitive [125I]epibatidine binding” value [1, 2] was 70.7 ± 3.9 fmol/mg. For the same compound, the “Cytisine-sensitive [125I]epibatidine binding % change” value [1, 2] was 9.7%, the “Cytisine-sensitive [125I]epibatidine binding” value ([1]; dorsomedial thalamic nucleus) was 52.9 ± 5.2 fmol/mg and the “Cytisine-sensitive [125I]epibatidine binding % change” value ([1]; dorsomedial thalamic nucleus) was -4.5%. For the same compound, the “Cytisine-sensitive [125I]epibatidine binding” value ([1]; fasciculus retroflexus) was 40.2 ± 4.0 fmol/mg, the “Cytisine-sensitive [125I]epibatidine binding % change” value ([1]; fasciculus retroflexus) was 1.0% and the “Cytisine-sensitive [125I]epibatidine binding” value ([1]; hippocampus (CA1-3)) was 9.0 ± 0.2 fmol/mg. For the same compound, the “Cytisine-sensitive [125I]epibatidine binding % change” value ([1]; hippocampus (CA1-3)) was 56.3 *** %, the “Cytisine-sensitive [125I]epibatidine binding” value ([1]; inferior colliculus (central)) was 12.2 ± 2.5 fmol/mg and the “Cytisine-sensitive [125I]epibatidine binding % change” value ([1]; inferior colliculus (central)) was 97.2 * %. For the same compound, the “Cytisine-sensitive [125I]epibatidine binding” value ([1]; inferior colliculus (dorsal)) was 22.8 ± 2.1 fmol/mg, the “Cytisine-sensitive [125I]epibatidine binding % change” value ([1]; inferior colliculus (dorsal)) was 68.7 * % and the “Cytisine-sensitive [125I]epibatidine binding” value ([1]; inferior colliculus (external)) was 16.8 ± 2.1 fmol/mg. The “Cytisine-sensitive [125I]epibatidine binding % change” value ([1]; inferior colliculus (external)) was 88.9 * %, the “Cytisine-sensitive [125I]epibatidine binding” value ([1]; interpeduncular nucleus) was 194.7 ± 42.8 fmol/mg and the “Cytisine-sensitive [125I]epibatidine binding % change” value ([1]; interpeduncular nucleus) was -0.6%. For the same compound, the “Cytisine-sensitive [125I]epibatidine binding” value ([1]; medial geniculate nucleus) was 49.4 ± 8.2 fmol/mg, the “Cytisine-sensitive [125I]epibatidine binding % change” value ([1]; medial geniculate nucleus) was 27.2% and the “Cytisine-sensitive [125I]epibatidine binding” value ([1]; medial habenula) was 171.3 ± 36.4 fmol/mg. The “Cytisine-sensitive [125I]epibatidine binding % change” value ([1]; medial habenula) was 52.6%, the “Cytisine-sensitive [125I]epibatidine binding” value ([1]; nucleus accumbens) was 15.9 ± 2.1 fmol/mg and the “Cytisine-sensitive [125I]epibatidine binding % change” value ([1]; nucleus accumbens) was 91.8 * %. The “Cytisine-sensitive [125I]epibatidine binding” value ([1]; olfactory tubercle) was 14.5 ± 1.6 fmol/mg, the “Cytisine-sensitive [125I]epibatidine binding % change” value ([1]; olfactory tubercle) was 83.5 * % and the “Cytisine-sensitive [125I]epibatidine binding” value ([1]; optic tract) was 15.1 ± 2.9 fmol/mg. The “Cytisine-sensitive [125I]epibatidine binding % change” value ([1]; optic tract) was 126.2%, the “Cytisine-sensitive [125I]epibatidine binding % change” value ([1]; optic tract, listed as 3-iodocytisine) was 126.2 * % and the “Cytisine-sensitive [125I]epibatidine binding” value ([1]; parietal cortex (layers 1-3)) was 9.1 ± 1.0 fmol/mg. For the same compound, the “Cytisine-sensitive [125I]epibatidine binding % change” value ([1]; parietal cortex (layers 1-3)) was 71.7 * %, the “Cytisine-sensitive [125I]epibatidine binding” value ([1]; parietal cortex (layers 4-6)) was 19.0 ± 1.6 fmol/mg and the “Cytisine-sensitive [125I]epibatidine binding % change” value ([1]; parietal cortex (layers 4-6)) was 79.7 * %. For the same compound, the “Cytisine-sensitive [125I]epibatidine binding” value ([1]; retrosplenial Cortex) was 26.6 ± 2.7 fmol/mg, the “Cytisine-sensitive [125I]epibatidine binding % change” value ([1]; retrosplenial Cortex) was 35.6% and the “Cytisine-sensitive [125I]epibatidine binding” value ([1]; subiculum) was 41.7 ± 3.8 fmol/mg. The “Cytisine-sensitive [125I]epibatidine binding % change” value ([1]; subiculum) was 27.8%, the “Cytisine-sensitive [125I]epibatidine binding” value ([1]; substantia nigra) was 43.6 ± 7.3 fmol/mg and the “Cytisine-sensitive [125I]epibatidine binding % change” value ([1]; substantia nigra) was 38.0%. For the same compound, the “Cytisine-sensitive [125I]epibatidine binding” value [1, 3] was 47.3 ± 2.2 fmol/mg, the “Cytisine-sensitive [125I]epibatidine binding % change” value [1, 3] was 60.6 *** % and the “Cytisine-sensitive [125I]epibatidine binding” value ([1]; superior colliculus (sup. gray)) was 51.2 ± 4.4 fmol/mg.
